# Hits are enriched below; roughly 3% of the tested compounds scored in any of these assays.
# NPY Y2 blocker = antagonists of human neuropeptide Y receptor Y2; NPY-Y2 expressing cells, antagonist mode; 140,000 compounds, 0.99% hits; inhibition, % at 2.7 µM
# Wee1 stabilizer = inhibitors of human Wee1 degradation; AID 1321; reporter increase, % at 5 µM; 220,000 compounds, 1.2% hits; P30291; HeLa Luc-Wee1K328M stability, luciferase luminescence; 100% = proteasome inhibitor MG132 effect;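 active = activation above the mean of all tested compounds plus 3 SD, set per screening run, cut at about 8.8% in these data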;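 also: cells exposed to compound for 20 h before luminescence read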
# Target sequence (P30291 whole entry K328M): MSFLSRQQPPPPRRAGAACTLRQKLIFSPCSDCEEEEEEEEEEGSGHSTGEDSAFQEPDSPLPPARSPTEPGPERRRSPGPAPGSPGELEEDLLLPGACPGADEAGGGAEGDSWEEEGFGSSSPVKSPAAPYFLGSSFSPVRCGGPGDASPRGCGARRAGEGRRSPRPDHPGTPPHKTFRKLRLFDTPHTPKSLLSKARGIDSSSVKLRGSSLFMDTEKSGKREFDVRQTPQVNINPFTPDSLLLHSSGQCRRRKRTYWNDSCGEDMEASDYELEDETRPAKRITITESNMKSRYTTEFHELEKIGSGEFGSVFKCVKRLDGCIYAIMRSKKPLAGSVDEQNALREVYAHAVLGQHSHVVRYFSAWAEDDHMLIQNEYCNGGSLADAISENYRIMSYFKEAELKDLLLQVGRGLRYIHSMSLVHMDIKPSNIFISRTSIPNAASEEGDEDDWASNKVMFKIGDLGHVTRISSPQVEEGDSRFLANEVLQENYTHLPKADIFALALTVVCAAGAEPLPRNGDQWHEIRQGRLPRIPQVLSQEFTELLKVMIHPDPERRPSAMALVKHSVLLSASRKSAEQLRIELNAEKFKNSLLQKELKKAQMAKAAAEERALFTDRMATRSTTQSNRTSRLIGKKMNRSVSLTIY
# NPY1 pot ag = potentiators or agonists of human neuropeptide Y receptor Y1 | 220,000 compounds, 0.37% hits | P25929 | activation, % at 3.6 µM | NPY-Y1 expressing cells, potentiator/agonist activation; in the data active = activation above about 33%, passing the limit was not always enough;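 also: cells stimulated with NPY at EC10 then isoproterenol at EC100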
# NPY2 pot ag = potentiators or agonists of human neuropeptide Y receptor Y2; activation, % at 3.6 µM; 220,000 compounds, 0.45% hits; cells expressing NPY-Y2, potentiator/agonist read-out; in the data active = activation above about 27%;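 also: cells stimulated with NPY near EC25 plus isoproterenol at EC100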
# Hsp70 act = switches on Hsp70 transcription; HeLa Hsp70 promoter luciferase reporter, luminescence; scaled: vehicle 0, proteasome-inhibitor control 100%; activation, % at 10 µM; 200,000 compounds, 0.04% hits; AID 1203;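 active = activation above the mean across all tested compounds plus 3 SD, cutoff set per campaign, cut at about 5.5% in these data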
# NPY-Y1 antag = blocks the human neuropeptide Y Y1 receptor; AID 1040; 200,000 compounds, 1% hits; HEK293-CNG Y1 cells, membrane potential fluorescence; NPY at EC95, then isoproterenol; inhibition, % at 3.6 µM;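 active = inhibition above the campaign mean inhibition of all tested compounds plus 3 SD, cut at about 20% in these data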
#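 material = HEK293 cells with Y1 receptor plus CNG channel | also added = NPY 25 nM then isoproterenol 1 µM plus Ro 20-1724 25 µM | schedule = dye 3 h, compound 60 min room temperature, stimulation 45 min | measured by = membrane potential fluorescence | benchmarks = high control isoproterenol alone, low control NPY with isoproterenol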
# NPY-Y1 ant conf = confirmation of human neuropeptide Y receptor Y1 antagonists. inhibition, % at 3.6 µM. 1,200 compounds, 21% hits. shares compounds with NPY-Y1 antag. HEK293-CNG NPY-Y1, membrane potential fluorescence, cAMP; NPY challenge against isoproterenol-raised cAMP; in the data active = inhibition above about 20%
# NPY-Y2 antag ct = human NPY-Y2 antagonism in NPY-Y1 counter-screen; inhibition, % at 3.6 µM; HEK293 NPY-Y2 CNG membrane potential fluorescence; cells given NPY, then isoproterenol; 1,200 compounds, 28% hits; shares compounds with NPY-Y1 antag; AID 1255
# Hits are given with their value; i = inactive; nt = not tested or not shown. Rule as the data show it, unless noted: active = inhibition above about 17%; inactive = the rest.
SMILES,NPY Y2 blocker,Wee1 stabilizer,NPY1 pot ag,NPY2 pot ag,Hsp70 act,NPY-Y1 antag,NPY-Y1 ant conf,NPY-Y2 antag ct
CCCCCCCn1c(=N)n(CC(O)c2ccco2)c2ccccc21 (stereo not given),nt,i,i,i,i,33,24,23
Cc1ccc(-c2csc3nc4c5ccccc5c(NCCCN(C)C)nn4c(=O)c23)cc1,nt,i,i,i,i,24,24,26
CC(C)n1cc(NC(=O)c2cc(-c3ccccc3)on2)cn1,i,i,i,i,i,24,i,i
Clc1ccc(-c2csc(=Nc3cccnc3)n2CCCn2ccnc2)cc1Cl,i,i,i,i,i,29,i,i
CCCC(=O)Nc1sc(C(=O)Nc2cccc(N)c2)c(C)c1C(=O)OC,nt,i,i,i,i,i,nt,nt
CC(NC(=O)Cn1c(NCCO)nc2ccccc21)C1CC2CCC1C2 (stereo not given),nt,i,i,i,i,40,25,i
Cc1cc(C)cc(N(CC(=O)NCC2CCCO2)C(=O)CCC(=O)Nc2cc(C)on2)c1 (stereo not given),i,i,i,i,i,i,nt,nt
CCC(CC)=NNC(=O)c1ccccc1OCc1ccc(F)cc1,i,i,i,i,i,21,i,i
CCCC1CC(c2csc(N)n2)CCO1 (stereo not given),i,i,i,i,i,i,nt,nt
NS(=O)(=O)c1ccc(NC(=O)COc2ncnc3c2cnn3-c2ccccc2)cc1,nt,i,i,i,i,i,nt,nt
CCOC(=O)c1c(CSc2ccc(C)cc2)n(C)c2cc(Br)c(O)c(CN(C)C)c12,nt,i,i,i,i,75,60,72
O=C(OCC(=O)N1CCCCCC1)c1ccc(Cl)c(S(=O)(=O)N2CCCC2)c1,nt,i,i,i,i,i,nt,nt
Cc1ccc(SCC(=O)N=C2NC(=O)CS2)cc1,nt,i,i,i,i,23,i,i
CC1(C)CC(N2CCCC2)=CC(=[N+]2CCCCCC2)C1,nt,i,i,i,i,26,23,i
CCOc1ccc(-c2nnc(Nc3ccc(OC)c(C(=O)N4CCCCC4)c3)c3ccccc23)cc1,i,i,i,i,i,i,nt,nt
CCCNC(=O)C1=C(C)C(=O)OC12CCC(C)CC2 (stereo not given),i,i,i,i,i,i,nt,nt
Cc1nc2ccc(S(=O)(=O)NC(C(=O)Nc3nccs3)C(C)C)cc2s1 (stereo not given),i,i,i,i,i,i,nt,nt
CN1CCN(CCCC(=O)c2ccc(C3CCCC3)cc2)CC1,i,i,i,i,i,26,i,i
O=C1c2cccc3c(N4CCCCC4)ccc(c23)C(=O)N1c1ccccc1O,nt,i,i,i,i,i,nt,nt
OC(CNCC1CCCO1)COc1ccc(OCC(O)CNCC2CCCO2)cc1 (stereo not given),i,i,i,i,i,i,nt,nt
COc1ccc(C[C@H]2CN3C(=NC[C@@H]3Cc3ccccc3)N2CCNC(=O)CCC2CCCCC2)cc1,nt,i,i,i,i,33,35,36
COC(=O)C1=C(C)NC(=O)NC1c1ccc(OC(=O)c2ccco2)cc1 (stereo not given),nt,i,i,i,i,i,nt,nt
CCOc1cc(-c2noc(N)c2C(=O)OC)cc(OCC)c1OCC,i,i,i,i,i,22,i,i
CC(=O)Nc1ccc(NC(=O)Cn2c(=O)n(-c3ccc(F)cc3)c(=O)c3oc4ccccc4c32)cc1,nt,i,i,i,i,i,nt,nt
CCOC(=O)c1c(C)n(-c2ccc(C)cc2)c2ccc(OCC(O)CNCC3CCCO3)cc12 (stereo not given),nt,i,i,i,i,59,62,72
SMILES,NPY Y2 blocker,Wee1 stabilizer,NPY1 pot ag,NPY2 pot ag,Hsp70 act,NPY-Y1 antag,NPY-Y1 ant conf,NPY-Y2 antag ct
CC(C)(C)c1ccc(Cn2c(=N)n(CC(O)c3ccco3)c3ccccc32)cc1 (stereo not given),nt,i,i,i,i,47,22,31
CCc1n[nH]c(=S)n1/N=C/c1ccc(N(C)c2ccccc2)cc1,nt,i,i,i,i,35,i,i
CC(C)N1C(=S)N(Cc2ccco2)C(=O)C1CC(=O)Nc1ccccc1 (stereo not given),nt,i,i,i,i,74,i,i
C=CCN(CC=C)CCOc1cccc(Oc2ccccc2)c1,nt,i,i,i,i,i,nt,nt
COc1ccc(/C=N/NC(=O)c2ccccc2OCc2ccccc2)c(OC)c1,nt,i,i,i,i,25,i,i
CCOC(=O)c1c(C)n(-c2ccc(C)cc2)c2ccc(OCC(O)CNCCCO)cc12 (stereo not given),nt,i,i,i,i,29,36,41
CCOC(=O)c1c(CSc2ccccc2)n(C)c2cc(Br)c(O)c(CN(C)C)c12,nt,i,i,i,nt,nt,nt,nt
Cn1nnc2c[n+](CC(=O)c3ccc(Cl)cc3)cc(Br)c21,nt,i,i,i,nt,nt,nt,nt
O=S(=O)(NCc1ccc2c(c1)OCO2)c1ccc2c(c1)oc1ccccc12,i,i,i,i,i,22,i,19
C#CCn1c(=NC(=O)c2ccc(S(=O)(=O)N3CCCc4ccccc43)cc2)sc2cc(S(N)(=O)=O)ccc21,i,i,i,i,i,24,i,31
CC1CC(C)C[N+](=C2C=C(N3CCCC3)CC(C)(C)C2)C1 (stereo not given),nt,i,i,i,i,42,31,i
O=[N+]([O-])c1ccccc1-n1cnc2ccccc21,nt,i,i,i,i,i,nt,nt
O=C(Nc1ccccn1)c1ccc([N+](=O)[O-])cc1Cl,i,i,i,i,i,i,nt,nt
COc1ccc(-c2cc(=Nc3ccc(C)cc3)c3ccccc3o2)cc1,i,i,i,i,i,i,nt,nt
Cc1cc(Br)ccc1NC(=O)CNC(=O)CN1C(=O)NC2(CCCCCC2)C1=O,i,i,i,i,i,i,nt,nt
COc1ccc(-c2ccc(-c3noc(-c4ccco4)n3)c(OC)n2)cc1,i,i,i,i,i,78,i,i
CC(C)(C)c1ccc(CN2N=C(/C=C/c3ccccc3)CCC2=O)cc1,nt,i,i,i,i,25,i,i
CCCCN1Cc2cc(C(=O)c3cc(F)ccc3O)cnc2NC1=O,i,i,i,i,i,22,i,i
CCN(CC)CCN(Cc1cc2ccc(C)c(C)c2[nH]c1=O)C(=S)NCc1ccco1,nt,i,i,i,i,27,i,i
COc1ccc2c(c1)c(CC(=O)Nc1ccc(C(C)=O)cc1)c(C)n2C(=O)c1ccc(Cl)cc1,i,i,i,i,i,i,nt,nt
CCCCNCC(O)(c1ccc(Cl)cc1)c1ccc(Cl)cc1,nt,i,i,i,i,26,i,17
COc1cccc(-c2nn(-c3ccccc3)cc2CN(C)Cc2c(C)nc3ccccn23)c1,nt,i,i,i,i,23,i,i
CC1/C(=N/O)CC(c2ccccc2)NC1c1ccccc1 (stereo not given),i,i,i,i,i,i,nt,nt
CCCCOC(=O)Cn1c(=N)n(CCC)c2ccccc21,i,i,i,i,i,40,i,i
Cc1ccc(C)c(NS(=O)(=O)c2ccc(OCC(=O)NCc3ccccn3)cc2)c1,nt,i,i,i,i,i,nt,nt
Cc1ccc(/C=N/NC(=O)c2ccccc2OCc2ccc(F)cc2)o1,i,i,i,i,i,22,i,i

# Assay outcomes as filed in PubChem BioAssay.
